We go through 14 molecules from ChEMBL document CHEMBL4028845, “Design, Synthesis, and Properties of a Potent Inhibitor of Pseudomonas aeruginosa Deacetylase LpxC” (J Med Chem, 2017).

The term MIC50 denotes the lowest concentration that inhibits either 50% of growth or 50% of the strains tested, depending on the study. Usually MIC90 stands for an inhibitory concentration at the 90% level, which refers to growth in some studies and to a panel of isolates in others. A lower MIC90 goes with higher susceptibility. By IC50 is commonly meant the concentration that inhibits the measured activity by half. The low end stands for greater potency, the high end for weaker potency. What is called MIC is the smallest concentration in the dilution series that meets the test's criterion for growth inhibition. The low end stands for greater potency, the high end for weaker potency. The term CC50 denotes the concentration giving 50% cytotoxicity. In general, solubility refers to how much of the substance goes into solution per volume.

In brackets after ≈: the same amount, converted by molar mass. A value given as a limit tells only on which side of the number the result lay.

In data set [1] the test system is Pseudomonas aeruginosa. As to the kind of experiment: Antibacterial activity against Pseudomonas aeruginosa clinical isolate after 18 to 24 hrs. Format: functional.
Data set [2] deals with T1, UDP-3-O-acyl-N-acetylglucosamine deacetylase (Pseudomonas aeruginosa (strain ATCC 15692 / PAO1 / 1C / PRS 101 / LMG12228), UniProt P47205).
T1 sequence (P47205 whole entry): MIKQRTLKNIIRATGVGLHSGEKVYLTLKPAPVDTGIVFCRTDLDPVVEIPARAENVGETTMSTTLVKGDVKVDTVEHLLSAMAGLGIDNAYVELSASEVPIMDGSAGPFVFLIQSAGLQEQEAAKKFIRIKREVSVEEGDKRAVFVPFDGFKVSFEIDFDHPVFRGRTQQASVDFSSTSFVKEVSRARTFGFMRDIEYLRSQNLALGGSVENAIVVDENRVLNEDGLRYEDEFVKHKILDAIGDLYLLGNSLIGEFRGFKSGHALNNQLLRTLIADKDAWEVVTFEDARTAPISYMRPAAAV
As to the kind of experiment: Inhibition of Pseudomonas aeruginosa LpxC using UDP-3-O-(R-hydroxydecanoyl)-N-acetylglucosamine as substrate preincubated for 30 mins followed by substrate addition measured after 20 mins by LC-MS/MS analysis.

The test system of data set [3] is Pseudomonas aeruginosa. As to the kind of experiment: Antibacterial activity against mexAB-oprM deficient Pseudomonas aeruginosa K1119 after 18 to 24 hrs. The format is functional. An outline of the steps:
(§1)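 Broth MIC per CLSI guidelines in cation-adjusted Mueller Hinton broth. Compounds were dissolved and serially diluted in DMSO (carbapenems in water) before addition to plates. Incubation was at 37 °C for 18−24 h. MIC is the lowest concentration preventing visible growth. MIC50/MIC90 are the concentrations inhibiting 50% or 90% of isolates tested.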

The subject of data set [4] is Pseudomonas aeruginosa. Put plainly: Antibacterial activity against hypersusceptible Pseudomonas aeruginosa Z61 after 18 to 24 hrs. The format is functional. An outline of the steps:
as §1

Data set [5] deals with Pseudomonas aeruginosa. As to the kind of experiment: Antibacterial activity against Pseudomonas aeruginosa PAO1 K767 after 18 to 24 hrs. Format: functional. Summed up:
as §1

The test system of a further data set is Proteus mirabilis. As to the kind of experiment: Antibacterial activity against Proteus mirabilis NB32022 after 18 to 24 hrs. Format: functional. An outline of the steps:
as §1

The subject of the next data set is Alcaligenes. Put plainly: Antibacterial activity against Alcaligenes xylosus NB56002 after 18 to 24 hrs. Format: functional. An outline of the steps: as §1
The subject of the next data set is Klebsiella oxytoca. Put plainly: Antibacterial activity against Klebsiella oxytoca NB30007 after 18 to 24 hrs. Format: functional. Summed up:
as §1

A further data set deals with Klebsiella aerogenes. Put plainly: Antibacterial activity against Enterobacter aerogenes NB24004 after 18 to 24 hrs. Format: functional. An outline of the steps: as §1
In the next data set the test system is Burkholderia cepacia. As to the kind of experiment: Antibacterial activity against Burkholderia cepacia NB49016 after 18 to 24 hrs. Format: functional. An outline of the steps:
as §1

The test system of a further data set is Acinetobacter baumannii. As to the kind of experiment: Antibacterial activity against Acinetobacter baumannii NB48015 after 18 to 24 hrs. Format: functional. An outline of the steps: as §1
The test system of data set [6] is Stenotrophomonas maltophilia. Put plainly: Antibacterial activity against Stenotrophomonas maltophilia NB55011 after 18 to 24 hrs. Format: functional. Summed up:
as §1

A short description of data set [7]: Cytotoxicity against human HepG2 cells assessed as reduction in cell viability after 72 hrs by WST1 assay. The format is cell-based. An outline of the steps:
(§2)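 Cells were grown and assayed in medium with 10% heat-inactivated FBS and exposed to compound for 72 h. Metabolic activity was read as WST-1 cleavage to formazan at A450, with puromycin as positive control. CC50 (50% reduction in viability) was calculated from dose-response curves.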

Data set [8] can be described thus: Solubility of the compound at pH 6.8 by high throughput screening assay. Format: physicochemical. As to conditions: buffer, read-out: solubility.
A short description of data set [9]: Cytotoxicity against human K562 cells assessed as reduction in cell viability after 72 hrs by WST1 assay. The format is cell-based. An outline of the steps:
as §2
(In general: Tetrazolium assays rely on reduction of a dye to a coloured formazan, in cell work by metabolically active cells.)

In the case of COLISTIN, in the data set with Pseudomonas aeruginosa [1], the MIC50 came out at 0.5 µg/mL and the MIC90 came to 2 µg/mL.

For the molecule `CCc1ccc(-c2ccc(C(=O)N[C@H](C(=O)NO)[C@@H](C)NCC(=O)O)cc2)cc1`, in data set [2], the concentration for half-maximal inhibition (IC50) was 0.001 µM. For the same molecule, the values for the minimal inhibitory concentration (MIC) against Pseudomonas aeruginosa [3], in the data set on Pseudomonas aeruginosa [4] and in the data set with Pseudomonas aeruginosa [5] were 1 µg/mL (≈ 2.5 µM), 32 µg/mL (≈ 80.1 µM) and 128 µg/mL (≈ 320 µM), respectively.

`C[C@@H](O)[C@H]1C(=O)N2C(C(=O)O)=C(S[C@@H]3CN[C@H](C(=O)N(C)C)C3)[C@H](C)[C@H]12` [MEROPENEM]: in the data set on Pseudomonas aeruginosa [1], the MIC50 amounted to 2 µg/mL (≈ 5.22 µM) and the MIC90 was found to be 32 µg/mL (≈ 83.4 µM).

On to `C[C@@H](N)[C@H](NC(=O)[C@H]1CC[C@H](C(C)(C)C)CC1)C(=O)NO`, for which the IC50 in [2] was 0.117 µM. Moreover, the figures for the MIC against Pseudomonas aeruginosa [3], with Pseudomonas aeruginosa [4] and in the data set with Pseudomonas aeruginosa [5] were 16 µg/mL (≈ 53.4 µM), 32 µg/mL (≈ 107 µM) and 128 µg/mL (≈ 428 µM), respectively.

For `C[C@@H](N)[C@H](NC(=O)c1ccc(N2CCOCC2)cc1)C(=O)NO`, 1.64 µM corresponded to half-maximal inhibition in [2] (IC50). The MIC in the data set on Pseudomonas aeruginosa [3] is 16 µg/mL (≈ 49.6 µM); with Pseudomonas aeruginosa [4], 32 µg/mL (≈ 99.3 µM); in the data set on Pseudomonas aeruginosa [5] it was above 128 µg/mL.

For the molecule `C[C@@H](O)[C@H]1C(=O)N2C(C(=O)O)=C(S[C@@H]3CN[C@H](CNS(N)(=O)=O)C3)[C@H](C)[C@H]12` [DORIPENEM], in the data set on Pseudomonas aeruginosa [1], the MIC50 amounted to 1 µg/mL (≈ 2.38 µM) and the MIC90 is 32 µg/mL (≈ 76.1 µM).

In the data set with Pseudomonas aeruginosa [1], `NC[C@H]1O[C@H](O[C@H]2[C@H](O)[C@@H](O[C@H]3O[C@H](CO)[C@@H](O)[C@H](N)[C@H]3O)[C@H](N)C[C@@H]2N)[C@H](N)C[C@@H]1O` [TOBRAMYCIN] gave an MIC50 of 2 µg/mL (≈ 4.28 µM) and an MIC90 above 128 µg/mL.

As for `O=C(O)c1cn(C2CC2)c2cc(N3CCNCC3)c(F)cc2c1=O` [CIPROFLOXACIN], the MIC in the data set with Proteus mirabilis was at most 0.03 µg/mL; against Alcaligenes, 2 µg/mL (≈ 6.04 µM); in the data set on Klebsiella oxytoca it was at most 0.03 µg/mL; against Klebsiella aerogenes it was above 16 µg/mL; in the data set with Burkholderia cepacia it was 0.5 µg/mL (≈ 1.51 µM); with Acinetobacter baumannii, 0.5 µg/mL (≈ 1.51 µM). In data set [6], this molecule had an MIC of 0.5 µg/mL (≈ 1.51 µM).

For `CC[C@H]1OC(=O)[C@H](C)[C@@H](O[C@H]2C[C@@](C)(OC)[C@@H](O)[C@H](C)O2)[C@H](C)[C@@H](O[C@@H]2O[C@H](C)C[C@H](N(C)C)[C@H]2O)[C@](C)(O)C[C@@H](C)CN(C)[C@H](C)[C@@H](O)[C@]1(C)O` [AZITHROMYCIN], in the data set with Pseudomonas aeruginosa [1], the MIC50 was determined as 16 µg/mL (≈ 21.4 µM) and the MIC90 was above 128 µg/mL.

In the case of `CCN1CCN(C(=O)N[C@@H](C(=O)N[C@@H]2C(=O)N3[C@@H]2SC(C)(C)[C@@H]3C(=O)O)c2ccccc2)C(=O)C1=O` [PIPERACILLIN], in the data set on Pseudomonas aeruginosa [1], the MIC50 stood at 32 µg/mL (≈ 61.8 µM) and the MIC90 was above 128 µg/mL.

On to `CC#CCOc1ccc(C(=O)N[C@@H](C(=O)NO)C(C)(C)N)cc1`, for which the minimum inhibitory concentration (MIC) stood at 2 µg/mL (≈ 6.26 µM) in the data set on Pseudomonas aeruginosa [3], 4 µg/mL (≈ 12.5 µM) in the data set with Pseudomonas aeruginosa [4] and 16 µg/mL (≈ 50.1 µM) against Pseudomonas aeruginosa [5].

Turning to `CCc1ccc(-c2ccc(C(=O)N[C@H](C(=O)NO)[C@@H](C)N)cc2)cc1`, the CC50 at 72 h in [7] came to 12.8 µM; in [9], 7.37 µM. The same molecule had a half-maximal inhibitory concentration (IC50) in data set [2] of 0.00146 µM. In addition, the MIC came to 0.06 µg/mL (≈ 0.176 µM) against Pseudomonas aeruginosa [3], 0.25 µg/mL (≈ 0.732 µM) against Pseudomonas aeruginosa [4] and 2 µg/mL (≈ 5.86 µM) in the data set with Pseudomonas aeruginosa [5]. The solubility in data set [8] came to 4 µg/mL (≈ 11.7 µM).

In turn, `CC#CCOc1ccc(C(=O)N[C@H](C(=O)NO)[C@H](N)C(C)C)cc1` gave an IC50 in data set [2] of 0.9 µM. Moreover, the MIC against Pseudomonas aeruginosa [3] was 16 µg/mL (≈ 48 µM); with Pseudomonas aeruginosa [4], 32 µg/mL (≈ 96 µM); with Pseudomonas aeruginosa [5] it was above 128 µg/mL.

As to `CCCCc1ccc(C(=O)N[C@H](C(=O)NO)[C@@H](C)N)cc1`, the results for the CC50 at 72 h in [7] and in data set [9] were 125 µM and 42.3 µM, respectively. For the same molecule, in [2], the IC50 is 0.0375 µM. Further, the MIC is 0.5 µg/mL (≈ 1.7 µM) in the data set with Pseudomonas aeruginosa [3], 1 µg/mL (≈ 3.41 µM) against Pseudomonas aeruginosa [4] and 8 µg/mL (≈ 27.3 µM) against Pseudomonas aeruginosa [5]. In [8], the solubility is above 293 µg/mL.
